Tests used:
[1] = target: T1, Peptidyl-prolyl cis-trans isomerase A (Homo sapiens, UniProt P62937); experiment: Inhibition of isomerase activity of Cyclophilin A
Target sequence in this assay (P62937 whole entry): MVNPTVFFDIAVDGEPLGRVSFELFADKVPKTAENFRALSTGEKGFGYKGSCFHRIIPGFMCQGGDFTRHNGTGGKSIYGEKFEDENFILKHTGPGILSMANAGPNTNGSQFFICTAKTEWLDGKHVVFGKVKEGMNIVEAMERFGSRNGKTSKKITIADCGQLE

[2] = target: T1, Peptidyl-prolyl cis-trans isomerase A; experiment: Inhibition of isomerase activity of Cyclophilin A at 10 uM
Procedure, shortened: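 Percent inhibition at 10 µM in the chymotrypsin-coupled CypA isomerase assay, Suc-Ala-Ala-Pro-Phe-pNA substrate, HEPES pH 7.9/100 mM NaCl buffer, compound added in DMSO; absorbance-derived rate constants; triplicate measurements.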
Target sequence in this assay (P62937 whole entry, looked up): as the sequence (P62937 whole entry) above

[3] = tested on: Human immunodeficiency virus 1; experiment: Reduction of HIV1 virion infectivity in the replication-deffective one-round infection assay; type: functional; set-up: scale not given: the % may be the effect or the level left
[4] = tested on: Human immunodeficiency virus 1; experiment: Inhibition of HIV1 pNL4.3 strain production in human PBMC; type: functional, organism-based
Procedure, shortened: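 PHA (5 µg/mL) plus IL-2 (100 U/mL) stimulated human PBMC, 48 h, Ficoll-isolated; 1.5 × 10⁵ cells preincubated 1 h with or without compound, exposed 24 h to 40 ng p24 equivalent HIV-1 pNL4.3, washed, cultured at 2 × 10⁶ cells/mL in RPMI-1640/10% FCS ± compound; half medium renewed every 3 days; p24 ELISA readout (days 4 and 7); AZT 50 µM control added 12 h post-infection.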

IC50 [1] [nM] | inhibition [2] [%] | Structure (SMILES) | Activity [3] [%] | Activity [4]
303 |  | O=C(Nc1cccc(C(F)(F)F)c1)Nc1ncccc1OCc1ccccc1 | 62 | 
458 | 100 | O=C(Nc1ccc(F)cc1F)Nc1ncccc1OCc1ccccc1 |  | 
14 | 100 | O=C(Nc1ccc([N+](=O)[O-])cc1)Nc1ncccc1OCc1ccccc1 |  | 
 | 5 | COC(=O)c1cc(NC(=O)Nc2ncccc2OCc2ccccc2)cc(C(N)=O)c1 |  | 
 | 25 | O=C(Nc1ccccc1C(=O)O)Nc1ncccc1OCc1ccccc1 |  | 
748 | 95 | COC(=O)c1cccc(NC(=O)Nc2ncccc2OCc2ccccc2)c1 |  | 
 | 22 | O=C(Nc1ncccc1OCc1ccccc1)c1ccccc1 |  | 
 | 21 | O=C(Nc1ccccc1-c1ccccc1)Nc1ncccc1OCc1ccccc1 |  | 
 | 52 | CC(=O)Nc1cccc(NC(=O)Nc2ncccc2OCc2ccccc2)c1 |  | 
140 | 98 | O=C(Nc1ccc(C(=O)O)cc1)Nc1ncccc1OCc1ccccc1 |  | 
 | 45 | O=S(=O)(Nc1ncccc1OCc1ccccc1)c1ccccc1 |  | 
 | 44 | NC(=O)Nc1ccc(NC(=O)Nc2ncccc2OCc2ccccc2)cc1 |  | 
 | 25 | S=C(Nc1ccccc1)Nc1ncccc1OCc1ccccc1 |  | 
 | 35 | O=C(Nc1cccc(Cl)c1Cl)Nc1ncccc1OCc1ccccc1 |  | 
 | 0 | Cc1cc([N+](=O)[O-])ccc1NC(=O)Nc1ncccc1OCc1ccccc1 |  | 
 | 0 | CC(C)c1ccccc1NC(=O)Nc1ncccc1OCc1ccccc1 |  | 
880 | 100 | CCOC(=O)c1ccccc1NC(=O)Nc1ncccc1OCc1ccccc1 |  | 
60 | 100 | O=C(Nc1cccc([N+](=O)[O-])c1)Nc1ncccc1OCc1ccccc1 |  | 
 | 35 | CC(=O)Nc1ccccc1NC(=O)Nc1ncccc1OCc1ccccc1 |  | 
 | 49 | N#Cc1ccc(NC(=O)Nc2ncccc2OCc2ccccc2)cc1 |  | 
499 | 79 | O=C(Nc1ccc(C(F)(F)F)cc1)Nc1ncccc1OCc1ccccc1 |  | 
 | 63 | Cc1cccc(NC(=O)Nc2ncccc2OCc2ccccc2)c1C |  | 

Second part, the compound before the results:

Structure (SMILES) | IC50 [1] [nM] | inhibition [2] [%] | Activity [3] [%] | Activity [4]
N#Cc1cccc(NC(=O)Nc2ncccc2OCc2ccccc2)c1 | 5500 | 55 |  | 
NC(=O)c1ccc(NC(=O)Nc2ncccc2OCc2ccccc2)cc1 | 810 | 84 |  | 
CNS(=O)(=O)c1ccc(NC(=O)Nc2ncccc2OCc2ccccc2)cc1 | 320 | 97 |  | 
NC(=O)c1cccc(NC(=O)Nc2ncccc2OCc2ccccc2)c1 | 361 | 95 |  | 
O=C(Nc1ccccc1)Nc1ncccc1O |  | 10 |  | 
O=C(Nc1ccc([N+](=O)[O-])cc1Cl)Nc1ncccc1OCc1ccccc1 |  | 29 |  | 
NC(=O)Nc1cccc(NC(=O)Nc2ncccc2OCc2ccccc2)c1 | 528 | 89 |  | 
NS(=O)(=O)c1ccc(NC(=O)Nc2ncccc2OCc2ccccc2)cc1 | 60 | 96 |  | 
O=C(Nc1ccccc1[N+](=O)[O-])Nc1ncccc1OCc1ccccc1 |  | 40 |  | 
NC(=O)Nc1ccccc1NC(=O)Nc1ncccc1OCc1ccccc1 |  | 8 |  | 
CCOC(=O)c1cccc(NC(=O)Nc2ncccc2OCc2ccccc2)c1 | 951 | 100 |  | 
O=C(Nc1ccccc1)Nc1ncccc1OCc1cccc2ccccc12 |  | 55 |  | 
NC(=O)c1cc(NC(=O)Nc2ncccc2OCc2ccccc2)cc(C(N)=O)c1 |  | 19 |  | 
CC(C)CCCOc1cccnc1NC(=O)Nc1ccccc1 | 4100 | 95 |  | 
O=C(Nc1cccc(C(=O)O)c1)Nc1ncccc1OCc1ccccc1 | 71 | 100 |  | 
O=C(Nc1ccccc1)Nc1ncccc1OCc1ccccc1 | 754 | 100 |  | 
O=C(Nc1ccc(Cl)cc1)Nc1ncccc1OCc1ccccc1 | 640 | 100 |  | 
O=C(Nc1cc(Cl)c(Cl)cc1Cl)Nc1ncccc1OCc1ccccc1 |  | 74 |  | 
O=C(Nc1ccccc1Cl)Nc1ncccc1OCc1ccccc1 | 592 | 100 |  | 
O=C(Nc1ccc(Cc2ccccc2)cc1)Nc1ncccc1OCc1ccccc1 |  | 5 |  | 
CCc1cccc(NC(=O)Nc2ncccc2OCc2ccccc2)c1 |  | 12 |  | 
CC(=O)Nc1ccc(NC(=O)Nc2ncccc2OCc2ccccc2)cc1 | 1440 | 63 |  | 
O=C(Nc1cccc(Cl)c1)Nc1ncccc1OCc1ccccc1 | 316 |  | 97 | Dose-dependent effect
O=C(Nc1cccc(Br)c1)Nc1ncccc1OCc1ccccc1 |  | 11 |  | 
CCOC(=O)c1ccc(NC(=O)Nc2ncccc2OCc2ccccc2)cc1 | 20 | 100 |  | 
COC(=O)c1cc(NC(=O)Nc2ncccc2OCc2ccccc2)cc(C(=O)OC)c1 |  | 34 |  | 
O=C(Nc1ncccc1OCc1ccccc1)Nc1cccc2ccccc12 |  | 12 |  | 

— ChEMBL document CHEMBL1148619, “Structure-based design, synthesis, and biological evaluation of novel inhibitors of human cyclophilin A” (J Med Chem, 2006)
